# Screening data (PubChem BioAssay)
# Sampled rows, rich in hits. Any-hit rate of the full collection: about 4.1%.
# KCNK9 inh = blocks the human KCNK9 two-pore domain potassium channel | Q9NPC2 | HEK293 KCNK9, FluxOR thallium flux fluorescence; stronger effect = lower value | B-score at 10 µM | actives 1.2% (n = 310,000);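 active = ratio B-score over 3 SD below the library mean, with starting fluorescence within 5 SD of its mean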;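 note: negative B-score means less thallium flux so channel inhibition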
# KCNK3 inh = human KCNK3 channel inhibition, primary screen. O14649. CHO-KCNK3 thallium flux, FluxOR fluorescence; stronger effect = lower value. actives 0.84% (n = 340,000). B-score at 10 µM;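 active = B-score under library mean minus 4 SD, starting fluorescence ratio at most library mean plus 5 SD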;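 note: more negative B-score means stronger inhibition of thallium flux through KCNK3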
# hERG rescue = hERG (human) protection from proarrhythmic block. CHO-hERG, FluxOR thallium flux, dofetilide IC70 present. activation (rescue from dofetilide block), less the hit threshold, % at 10 µM. actives 0.51% (n = 310,000). Q12809;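 active = activation above the mean of controls blocked by dofetilide plus 5 SD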;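 note: thallium influx through hERG after potassium depolarization seen as dye fluorescence rise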
# Target sequence (Q12809 whole entry, looked up): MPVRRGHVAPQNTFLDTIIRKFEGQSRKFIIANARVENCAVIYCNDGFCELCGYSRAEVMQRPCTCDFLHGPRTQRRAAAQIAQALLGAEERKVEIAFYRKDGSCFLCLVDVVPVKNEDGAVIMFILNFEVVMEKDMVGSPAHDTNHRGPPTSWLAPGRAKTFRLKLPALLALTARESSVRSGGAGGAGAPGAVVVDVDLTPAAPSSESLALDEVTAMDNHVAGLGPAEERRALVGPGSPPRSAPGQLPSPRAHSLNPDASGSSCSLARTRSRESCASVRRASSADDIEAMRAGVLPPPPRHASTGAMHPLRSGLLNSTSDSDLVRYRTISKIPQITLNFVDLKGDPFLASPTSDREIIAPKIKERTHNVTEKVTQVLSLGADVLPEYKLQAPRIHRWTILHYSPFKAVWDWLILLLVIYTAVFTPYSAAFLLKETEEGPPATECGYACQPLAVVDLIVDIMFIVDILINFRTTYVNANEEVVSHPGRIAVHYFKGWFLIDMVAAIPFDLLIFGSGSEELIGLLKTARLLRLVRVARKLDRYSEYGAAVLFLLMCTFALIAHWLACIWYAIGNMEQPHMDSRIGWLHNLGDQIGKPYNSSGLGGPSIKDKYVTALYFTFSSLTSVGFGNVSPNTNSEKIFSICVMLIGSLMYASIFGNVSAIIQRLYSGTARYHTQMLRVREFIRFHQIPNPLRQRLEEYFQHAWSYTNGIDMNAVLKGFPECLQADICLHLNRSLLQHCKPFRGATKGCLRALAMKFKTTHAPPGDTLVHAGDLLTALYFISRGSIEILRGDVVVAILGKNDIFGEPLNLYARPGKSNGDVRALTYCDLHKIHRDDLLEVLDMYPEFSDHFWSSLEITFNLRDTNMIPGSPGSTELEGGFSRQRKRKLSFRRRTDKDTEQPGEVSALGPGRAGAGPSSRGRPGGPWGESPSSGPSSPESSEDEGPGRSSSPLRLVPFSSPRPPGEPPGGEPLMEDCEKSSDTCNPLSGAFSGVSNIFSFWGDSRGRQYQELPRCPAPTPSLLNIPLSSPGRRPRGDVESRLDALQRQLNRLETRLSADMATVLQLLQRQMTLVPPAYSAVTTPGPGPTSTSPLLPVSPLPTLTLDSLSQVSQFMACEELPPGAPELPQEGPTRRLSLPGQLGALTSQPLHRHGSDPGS
# KCNQ1 act = potentiators or activators of human KCNQ1 potassium channel | AID 2648 | B-score at 10 µM | actives 0.35% (n = 310,000) | CHO-K1 KCNQ1, thallium flux FluxOR fluorescence; stronger effect = higher value;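 active = fluorescence ratio B-score, a plate-corrected score, at least three library SD, with initial intensity B-score within 5 SD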
#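 Test system: CHO-K1 cells stably expressing KCNQ1 / Medium: assay buffer / Also added: depolarizing K+/Tl+ stimulus, K2SO4 and Tl2SO4 each 12.5 mM in 5x stock / Incubation: 90 min dye loading and 20 min compound exposure, both at room temperature / Signal: thallium influx via FluxOR fluorescence, kinetic imaging / Evaluation: B score of baseline-normalized fluorescence ratio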
# Cl transport mod = KCC2 (human) Cl- transport modulation. KCC2 cells, thallium flux FluoZin-2 fluorescence. B-score of Tl+ flux slope (higher = more flux/activation; lower = inhibition) at 10 µM. actives 2.2% (n = 190,000);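 active = thallium flux slope and its plate-corrected score both differing from the plate sample mean at a set confidence after two filtering rounds, in either direction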;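 note: slope of fluorescence scaled to starting intensity during 10 to 20 s after thallium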
# KCNQ1 block = blocks the human KCNQ1 potassium channel; B-score at 10 µM; P51787; AID 2642; actives 1.3% (n = 310,000); CHO-K1 KCNQ1, FluxOR thallium flux fluorescence; stronger effect = higher value;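 active = compounds whose thallium flux B-score, printed positive for inhibition, exceeds three library SD while starting fluorescence stays within three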;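 note: channel opened by potassium depolarization with thallium stimulus after 20 min compound exposure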
# KCC2 sec1 = KCC2 (human) modulation, secondary assay; shares compounds with Cl transport mod; HEK293-KCC2, thallium flux, FluoZin2 fluorescence; stronger effect = higher value; normalised thallium flux (F/F0 slope) at 10 µM; actives 15% (n = 3,700); AID 1713;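 active = thallium flux slope above the same plate's solvent-only control mean plus 3 SD; inconclusive = the two replicate wells disagree; inactive = no significant difference from solvent-only control wells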
# KCC2 bumet counter = thallium flux despite bumetanide block in KCC2 cells, secondary assay 3. normalized thallium flux at 10 µM. shares compounds with Cl transport mod. actives 49% (n = 3,700). HEK293-KCC2 + bumetanide/ouabain, thallium flux FluoZin2; stronger effect = higher value;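 active = thallium entry rate above the same plate's blocked-transporter control wells by more than 3 SD; inconclusive = the two repeat wells disagree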;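 note: raw slope of fluorescence over initial fluorescence between 10 and 20 s after thallium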
# KCC2 sec2 = KCC2 (human) modulation, second secondary assay. shares compounds with Cl transport mod. HEK293-KCC2, thallium flux FluoZin2 fluorescence; actives lie on both sides; F/F0 rise rate, 10–20 s post-thallium. normalized thallium flux at 10 µM. actives 23% (n = 3,700). AID 1715;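 active = thallium flux slope more than 3 SD above or below the plate's solvent-only control mean, mostly below; inconclusive = the two repeat wells disagreed; inactive = no significant shift from solvent-only controls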;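 note: raw slope with 0.1% DMSO as baseline and bumetanide as block control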
# HEK293 Tl flux = acts in parental HEK cells, KCC2 counter-screen; HEK293 parental cells, thallium flux FluoZin2, ouabain; baseline-ratio fluorescence slope, 10–20 s after thallium; actives 46% (n = 3,700); thallium flux rate (normalised fluorescence) at 10 µM; AID 1716; shares compounds with Cl transport mod;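 active = thallium flux rate significantly above the same plate's solvent-only control wells, beyond their mean plus 3 SD; inconclusive = the two replicate wells gave conflicting results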
# KCC2 retest ouab = confirmation of human KCC2 modulators with ouabain; shares compounds with Cl transport mod; HEK293-KCC2, thallium flux FluoZin2 fluorescence; bidirectional: low = inhibitor, high = activator; raw Tl+ flux slope (below DMSO = inhibition, above = activation) at 10 µM; actives 48% (n = 3,700); AID 1717;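 active = thallium flux slope beyond 3 SD from same-plate DMSO control mean in most replicates, usually higher, sometimes lower; inconclusive = repeat tests gave conflicting results; inactive = no significant difference from controls in most replicates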;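 note: slope of initial-normalized fluorescence between seconds 10 and 20 after thallium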
# HEK293 Tl flux2 = parental HEK flux effect, counter-screen 2; actives 33% (n = 3,700); thallium flux slope at 10 µM; HEK293 parental, thallium flux FluoZin-2 fluorescence slope; AID 1718; shares compounds with Cl transport mod;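 active = thallium flux slope above the same plate's solvent-control mean plus 3 SD in both duplicate wells; inconclusive = duplicate wells that disagreed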;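 note: run without ouabain in cells lacking the KCC2 cotransporter; slope of fluorescence scaled to its starting value between 10 and 20 s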
# * marks the source's active call; other numbers are inactive results; i = inactive; ? = inconclusive; / = not tested or not shown.
SMILES,KCNK9 inh,KCNK3 inh,hERG rescue,KCNQ1 act,Cl transport mod,KCNQ1 block,KCC2 sec1,KCC2 bumet counter,KCC2 sec2,HEK293 Tl flux,KCC2 retest ouab,HEK293 Tl flux2
Cc1cc(C)nc(N2CCN(C(=O)CCC(=O)Nc3nnc(C(C)C)s3)CC2)n1,i,i,-11,i,2,i,/,/,/,/,/,/
OC1OC[C@@H](O)[C@H](O)[C@H]1O (some centres not stated),i,/,-4,i,/,i,/,/,/,/,/,/
CSCCC(NC(=O)c1ccc([N+](=O)[O-])cc1Cl)C(=O)OCC(=O)NCCCc1ccccc1 (configuration not stated),i,i,-18,i,-4.3*,i,0.0056,?,0.026*,0.0071,?,0.01
N#Cc1ccsc1NC(=O)CCN1C(=O)C2CCCCC2C1=O (configuration not stated),/,i,/,/,/,/,/,/,/,/,/,/
CCOc1ccc(/C=C2\SC(=S)N(NS(=O)(=O)c3ccccc3)C2=O)cc1OC,i,i,-24,i,7*,i,?,0.028*,0.034,0.014*,?,0.018*
O=C(NCCN=C1NS(=O)(=O)c2ccccc21)c1ccccc1,i,i,-3,i,/,i,/,/,/,/,/,/
Cc1noc(C)c1CSCC(=O)OCC(=O)NC1CCCCC1,i,i,-4,i,/,i,0.0068,?,0.03,0.0072,0.018,0.011
C=CCn1c(Cc2cccs2)nnc1SCC(=O)c1ccc(F)cc1,i,i,-10,i,-4.1*,i,0.0068,0.0042,0.026,0.0056,0.015*,0.0088
COc1ccc(C(=O)NNC(=S)NC(=O)c2ccc(OC)cc2)cc1,i,i,-9,i,/,i,/,/,/,/,/,/
C/C(=N\NC(=O)c1nnn(-c2nonc2N)c1-c1ccc2c(c1)OCO2)c1ccc(C)cc1,i,i,-3,i,/,i,/,/,/,/,/,/
COc1ccc2occ(C(=O)c3cccs3)c2c1,i,i,-9,i,/,i,0.0067,0.0071*,0.03,0.0074,0.019,0.011
COC(=O)c1cc(OC)c(OC)cc1NC(=O)c1cc(OC)cc(OC)c1,i,i,-13,i,5.3*,i,0.0092,0.0052,0.031,0.0068,0.021,0.0094
O=C(CCc1ccccc1)NNC(=S)NC(=O)c1ccccc1,i,i,-4,i,10*,i,0.025*,0.061*,0.037,0.03*,0.051*,0.015*
CCCCC(NC(C)=O)c1nc2ccccc2n1CCCC (configuration not stated),i,i,-8,i,6*,i,0.0056,0.0041,0.029,?,0.019,0.0098
COc1ccccc1C(=O)Nc1c2c(nn1-c1cccc(C)c1C)CS(=O)C2 (configuration not stated),i,i,-7,i,6.7*,i,0.0068,0.0039,0.028,?,0.018,0.0097
O=C(CCc1ccc(O)cc1)c1c(O)cc(O)cc1O,i,i,-33,i,-1.4,i,/,/,/,/,/,/
CC(C)(NC(=O)c1cc(Cl)c2ccccc2c1O)C(=O)O,i,i,-3,i,-1,i,/,/,/,/,/,/
COc1ccc(C(=O)c2ccc(OC)cc2O)c(O)c1,i,i,0,i,5.8*,i,0.0088,0.0053,0.029,0.0072,0.026,0.0097
CC1C/C(=N\NC(=O)c2ccc([N+](=O)[O-])cc2)CC(C)(C)C1 (configuration not stated),i,i,-16,i,5.4*,i,0.01,0.016*,0.029,0.009*,0.027*,?
COc1ccc(S(=O)(=O)Nc2c(O)ccc3ccccc23)cc1OC,i,i,-5,i,/,i,/,/,/,/,/,/
CC(C)(C)NC(=O)C(=O)NNC(=O)c1cccc(Br)c1,i,i,23*,18*,33*,i,0.0096*,0.054*,0.047*,0.047*,0.05*,0.028*
Fc1ccc(F)c(C2=NNC(=Nc3ccccc3F)SC2)c1,i,i,1,i,5.9*,i,0.0067,0.011*,0.034,0.011*,0.026*,0.014*
CCC(CC)C1C(C#N)=C(N)Oc2n[nH]c(C)c21 (configuration not stated),i,i,-10,i,/,i,0.011,0.0072,0.032,0.0036,0.016*,0.011
Cc1ccc2cc(C(c3nnnn3C(C)(C)C)N3CCCCCC3)c(=O)[nH]c2c1 (configuration not stated),i,i,-8,i,/,i,0.0091,0.0068,0.03,0.0069,0.025,0.011
CC1=C(c2ccccc2)C=NNCC1=O,/,i,/,/,/,/,/,/,/,/,/,/
SMILES,KCNK9 inh,KCNK3 inh,hERG rescue,KCNQ1 act,Cl transport mod,KCNQ1 block,KCC2 sec1,KCC2 bumet counter,KCC2 sec2,HEK293 Tl flux,KCC2 retest ouab,HEK293 Tl flux2
C[C@H](O)[C@@H]1C(=O)N2CCc3ccc(-c4ccccc4)cc3[C@@H]2C[C@@H]1N(C)C(=O)Nc1cc(Cl)cc(Cl)c1,/,i,/,/,/,/,/,/,/,/,/,/
O=C(CN1C(=O)C2C3C=CC(C3)C2C1=O)NCCN1CCCc2ccccc21 (configuration not stated),i,i,-1,i,4.5*,i,0.0076,0.006,0.031,0.0069,0.021,0.0096
CCc1ccc(OCC(=O)Nc2ccncc2)c(Br)c1,i,i,-8,i,/,i,/,/,/,/,/,/
CCOc1ccccc1C1CC(=O)NC(SCC(=O)Nc2nccs2)=C1C#N (configuration not stated),i,i,-9,i,0.15,i,/,/,/,/,/,/
S=C1NC2(CCCCCC2)N=C1c1ccccc1,i,i,-15,i,4.6*,i,0.01,0.016*,0.038,?,?,0.013
CCCCn1c(N2CCC(Cc3ccccc3)CC2)nc2c1c(=O)[nH]c(=O)n2C,i,i,-19,i,-4.9*,i,0.0073,0.0052,0.035,?,?,0.011
COc1cccc(Nc2nc(-c3cccs3)nc3ccccc23)c1,i,i,-10,i,0.17,i,/,/,/,/,/,/
